Test results: ChEMBL document CHEMBL2034858, “An efficient one-pot synthesis, structure, antimicrobial and antioxidant investigations of some novel quinolyldibenzo[b,e][1,4]diazepinones” (2012)
≈ marks a conversion by molar mass, not a printed value.

Key:
[1] = tested on: Streptococcus pneumoniae; assay: Antibacterial activity against Streptococcus pneumoniae MTCC 1936 after 24 hrs by micro-broth dilution method; type: functional; details: MTCC 1936, 24 h
[2] = tested on: Clostridium tetani; assay: Antibacterial activity against Clostridium tetani MTCC 449 after 24 hrs by micro-broth dilution method; type: functional; details: MTCC 449, 24 h
[3] = tested on: Bacillus subtilis; assay: Antibacterial activity against Bacillus subtilis MTCC 441 after 24 hrs by micro-broth dilution method; type: functional; details: MTCC 441, 24 h
[4] = tested on: Salmonella typhi; assay: Antibacterial activity against Salmonella typhi MTCC 98 after 24 hrs by micro-broth dilution method; type: functional, Salmonella enterica subsp. enterica serovar Typhi; details: Salmonella enterica, MTCC 98, 24 h
[5] = tested on: Vibrio cholerae; assay: Antibacterial activity against Vibrio cholerae MTCC 3906 after 24 hrs by micro-broth dilution method; type: functional; details: MTCC 3906, 24 h
[6] = tested on: Escherichia coli; assay: Antibacterial activity against Escherichia coli MTCC 443 after 24 hrs by micro-broth dilution method; type: functional; details: MTCC 443, 24 h
[7] = tested on: Aspergillus fumigatus; assay: Antifungal activity against Aspergillus fumigatus MTCC 3008 after 48 hrs by micro-broth dilution method; type: functional
[8] = tested on: Candida albicans; assay: Antifungal activity against Candida albicans MTCC 227 after 48 hrs by micro-broth dilution method; type: functional
[9] = tested on: Mycobacterium tuberculosis; assay: Antitubercular activity against Mycobacterium tuberculosis H37Rv at 250 ug/mL; type: functional; details: read-out: GI
Outline: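 M. tuberculosis H37Rv tested on conventional L.J. (Löwenstein–Jensen) medium; activity read as percent growth inhibition.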

[10] = Antioxidant activity assessed as ascorbic acid equivalent/100g at 200 ug/mL by FRAP assay; type: functional
[11] = tested on: Mycobacterium tuberculosis; assay: Antitubercular activity against Mycobacterium tuberculosis H37Rv at > 256 ug/mL; type: functional

| Molecule | MIC [1] [µg/mL] | MIC [2] [µg/mL] | MIC [3] [µg/mL] | MIC [4] [µg/mL] | MIC [5] [µg/mL] | MIC [6] [µg/mL] | MIC ([7]; MTCC 3008, 48 h) [µg/mL] | MIC ([8]; MTCC 227, 48 h) [µg/mL] | inhibition of growth at 250 µg/mL [9] [%] | Activity [10] [mmol] | growth inhibition (GI) [11] [%] | MIC [7] [µg/mL] | MIC [8] [µg/mL] |
| --- | --- | --- | --- | --- | --- | --- | --- | --- | --- | --- | --- | --- | --- |
| C=CCN1c2ccccc2NC2=C(C(=O)CC(C)(C)C2)C1c1cc2ccccc2n(CC=C)c1=O (centres undefined) | > 250 | 500 (≈ 1070 µM) | > 250 | > 250 | > 250 | 250 (≈ 537 µM) | > 250 | 250 (≈ 537 µM) | < 50 | 266 |  |  |  |
| C=CCN1c2ccccc2NC2=C(C(=O)CCC2)C1c1cc2ccccc2n(CC=C)c1=O (centres undefined) | 100 (≈ 229 µM) | 200 (≈ 457 µM) | 100 (≈ 229 µM) | 250 (≈ 571 µM) | 100 (≈ 229 µM) | > 250 | 250 (≈ 571 µM) | > 250 | 51 | 389 |  |  |  |
| CCn1cc(C(=O)O)c(=O)c2cc(F)c(N3CCNCC3)cc21 [NORFLOXACIN] | 10 (≈ 31.3 µM) | 50 (≈ 157 µM) | 100 (≈ 313 µM) | 10 (≈ 31.3 µM) | 10 (≈ 31.3 µM) | 10 (≈ 31.3 µM) |  |  |  |  |  |  |  |
| OC(Cn1cncn1)(Cn1cncn1)c1ccc(F)cc1F [FLUCONAZOLE] |  |  |  |  |  |  |  |  |  |  | 99 |  |  |
| C=CCN1c2ccccc2NC2=C(C(=O)CCC2)C1c1cc2ccc(Cl)cc2n(CC=C)c1=O (centres undefined) | > 250 | 500 (≈ 1060 µM) | 250 (≈ 530 µM) | 200 (≈ 424 µM) | 250 (≈ 530 µM) | 62.5 (≈ 132 µM) | > 250 | > 250 | 76 | 361 |  |  |  |
| C=CCN1c2ccccc2NC2=C(C(=O)CCC2)C1c1cc2ccc(C)cc2n(CC=C)c1=O (centres undefined) | > 250 | 500 (≈ 1110 µM) | 250 (≈ 554 µM) | 200 (≈ 443 µM) | 100 (≈ 221 µM) | > 250 | > 250 | 250 (≈ 554 µM) | 64 | 382 |  |  |  |
| C=CCN1c2ccccc2NC2=C(C(=O)CCC2)C1c1cc2cc(C)ccc2n(CC=C)c1=O (centres undefined) | > 250 | 250 (≈ 554 µM) | 200 (≈ 443 µM) | 250 (≈ 554 µM) | 250 (≈ 554 µM) | 250 (≈ 554 µM) | 250 (≈ 554 µM) | > 250 | < 50 | 499 |  |  |  |
| C=CCN1c2ccccc2NC2=C(C(=O)CC(C)(C)C2)C1c1cc2ccc(C)cc2n(CC=C)c1=O (centres undefined) | 250 (≈ 521 µM) | 250 (≈ 521 µM) | 250 (≈ 521 µM) | 250 (≈ 521 µM) | > 250 | 200 (≈ 417 µM) | > 250 | > 250 | 67 | 358 |  |  |  |
| COC1=CC(=O)C[C@@H](C)[C@]12Oc1c(Cl)c(OC)cc(OC)c1C2=O [GRISEOFULVIN] |  |  |  |  |  |  | 100 (≈ 283 µM) | 500 (≈ 1420 µM) |  |  |  |  |  |
| C=CCn1c(=O)c(C2Nc3ccccc3NC3=C2C(=O)CCC3)cc2ccc(C)cc21 (centres undefined) | > 250 | 500 (≈ 1220 µM) | 200 (≈ 486 µM) | 100 (≈ 243 µM) | 100 (≈ 243 µM) | 62.5 (≈ 152 µM) | 250 (≈ 608 µM) | > 250 | 75 | 499 |  |  |  |
| C=CCn1c(=O)c(C2Nc3ccccc3NC3=C2C(=O)CCC3)cc2cc(C)ccc21 (centres undefined) | > 250 | 100 (≈ 243 µM) | 250 (≈ 608 µM) | 250 (≈ 608 µM) | 500 (≈ 1220 µM) | 250 (≈ 608 µM) | > 250 | > 250 | 58 | 499 |  |  |  |
| O=C(N[C@H](CO)[C@H](O)c1ccc([N+](=O)[O-])cc1)C(Cl)Cl [CHLORAMPHENICOL] | 50 (≈ 155 µM) | 50 (≈ 155 µM) | 50 (≈ 155 µM) | 50 (≈ 155 µM) | 50 (≈ 155 µM) | 50 (≈ 155 µM) |  |  |  |  |  |  |  |
| C=CCn1c(=O)c(C2Nc3ccccc3NC3=C2C(=O)CC(C)(C)C3)cc2ccccc21 (centres undefined) | > 250 | 200 (≈ 470 µM) | > 250 | > 250 | > 250 | 200 (≈ 470 µM) | > 250 | > 250 | < 50 | 324 |  |  |  |
| C=CCN1c2ccccc2NC2=C(C(=O)CC(C)(C)C2)C1c1cc2ccc(Cl)cc2n(CC=C)c1=O (centres undefined) | > 250 | 500 (≈ 1000 µM) | > 250 | > 250 | 500 (≈ 1000 µM) | > 250 | > 250 | > 250 | < 50 | 401 |  |  |  |
| Cc1ncc([N+](=O)[O-])n1CCO [METRONIDAZOLE] |  |  |  |  |  |  |  |  |  |  | 99 |  |  |
| Clc1ccc(COC(Cn2ccnc2)c2ccc(Cl)cc2Cl)c(Cl)c1 (centres undefined) [MICONAZOLE] |  |  |  |  |  |  |  |  |  |  | 99 |  |  |
| C=CCn1c(=O)c(C2Nc3ccccc3NC3=C2C(=O)CC(C)(C)C3)cc2ccc(Cl)cc21 (centres undefined) | > 250 | 250 (≈ 544 µM) | 250 (≈ 544 µM) | 100 (≈ 217 µM) | > 250 | 250 (≈ 544 µM) | > 250 | > 250 | 62 | 328 |  |  |  |
| O=C(O)c1cn(C2CC2)c2cc(N3CCNCC3)c(F)cc2c1=O [CIPROFLOXACIN] | 50 (≈ 151 µM) |  |  | 25 (≈ 75.4 µM) | 25 (≈ 75.4 µM) | 25 (≈ 75.4 µM) |  |  |  |  |  |  |  |
| C=CCN1c2ccccc2NC2=C(C(=O)CC(C)(C)C2)C1c1cc2cc(C)ccc2n(CC=C)c1=O (centres undefined) | 250 (≈ 521 µM) | 250 (≈ 521 µM) | > 250 | 200 (≈ 417 µM) | > 250 | 100 (≈ 208 µM) | 250 (≈ 521 µM) | > 250 | < 50 | 292 |  |  |  |
| C=CCn1c(=O)c(C2Nc3ccccc3NC3=C2C(=O)CC(C)(C)C3)cc2ccc(C)cc21 (centres undefined) | > 250 | 250 (≈ 569 µM) | 250 (≈ 569 µM) | 250 (≈ 569 µM) | > 250 | 250 (≈ 569 µM) | > 250 | > 250 | 91 | 270 |  |  |  |
| C=CCn1c(=O)c(C2Nc3ccccc3NC3=C2C(=O)CC(C)(C)C3)cc2cc(C)ccc21 (centres undefined) | 250 (≈ 569 µM) | 500 (≈ 1140 µM) | 200 (≈ 455 µM) | 250 (≈ 569 µM) | 250 (≈ 569 µM) | > 250 | 250 (≈ 569 µM) | > 250 | 96 | 462 |  |  |  |
| C=CCn1c(=O)c(C2Nc3ccccc3NC3=C2C(=O)CCC3)cc2ccccc21 (centres undefined) | 200 (≈ 503 µM) | 250 (≈ 629 µM) | 250 (≈ 629 µM) | 250 (≈ 629 µM) | 200 (≈ 503 µM) | 200 (≈ 503 µM) | > 250 | > 250 | < 50 | 347 |  |  |  |
| CC1(C)S[C@@H]2[C@H](NC(=O)[C@H](N)c3ccccc3)C(=O)N2[C@H]1C(=O)O [AMPICILLIN] | 100 (≈ 286 µM) | 250 (≈ 715 µM) | 250 (≈ 715 µM) | 100 (≈ 286 µM) | 100 (≈ 286 µM) | 100 (≈ 286 µM) |  |  |  |  |  |  |  |
| C=CCn1c(=O)c(C2Nc3ccccc3NC3=C2C(=O)CCC3)cc2ccc(Cl)cc21 (centres undefined) | 250 (≈ 579 µM) | 250 (≈ 579 µM) | 250 (≈ 579 µM) | 250 (≈ 579 µM) | 250 (≈ 579 µM) | 100 (≈ 232 µM) | > 250 | > 250 | < 50 | 490 |  |  |  |
| NYSTATIN |  |  |  |  |  |  |  |  |  |  |  | 100 | 100 |
